We go through 27 compounds from ChEMBL document CHEMBL1158369, “Hansch analysis of substituted benzoic acid benzylidene/furan-2-yl-methylene hydrazides as antimicrobial agents” (Eur J Med Chem, 2009).

In general, logP refers to a log measure of how a compound divides between an organic and an aqueous phase. Higher therefore signals higher lipophilicity.

SMILES strings stand for the structures.

Series [1] relates to Staphylococcus aureus. Kind of series: Antibacterial activity against Staphylococcus aureus after 24 hrs by tube dilution method. Format: functional. Put shortly:
(§1)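 Twofold serial dilutions of test and standard compounds in double strength nutrient broth (I.P.); tubes incubated at 37 °C for 24 h. Growth judged visually; MIC taken as lowest concentration with no visible turbidity.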

Series [2] has as its system Aspergillus niger. As to the kind of experiment: Antifungal activity against Aspergillus niger after 7 days by tube dilution method. It counts as functional. In outline:
(§2)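 Twofold serial dilutions of test and standard compounds in Sabouraud dextrose broth (I.P.); C. albicans incubated 37 °C for 48 h, A. niger 25 °C for 7 d. Growth read visually; MIC is lowest concentration without visible growth.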

In series [3] the test system is Bacillus subtilis. As to the kind of experiment: Antibacterial activity against Bacillus subtilis after 24 hrs by tube dilution method. It counts as functional. In outline: as §1
The subject of series [4] is Candida albicans. Kind of series: Antifungal activity against Candida albicans after 48 hrs by tube dilution method. It counts as functional. Put shortly: as §2
Series [5] is described as follows: Lipophilicity, log P of the compound. It counts as physicochemical. Conditions: octanol/water.
Series [6] has as its system Escherichia coli. As to the kind of experiment: Antibacterial activity against Escherichia coli after 24 hrs by tube dilution method. It counts as functional. In outline: as §1

`Nc1ccc(C(=O)N/N=C/c2cccc([N+](=O)[O-])c2)cc1`: the “-logMIC” value is recorded as 1.98 in series [1]; 1.8 in series [2]; 2.29 in series [3]; 1.66 in series [4]; 2.56 in series [6]. For the same compound, in series [5], the logP amounted to 2.6.
For `COc1ccc(/C=N/NC(=O)c2ccc([N+](=O)[O-])cc2)cc1OC`, the “-logMIC” value in series [1] is given as 1.99; in series [2], 1.75; in series [3], 2.34; in series [4], 1.72; in series [6] it was 2.63. The compound also showed a logP in series [5] of 2.87.
Regarding `COc1ccc(/C=N/NC(=O)c2cc([N+](=O)[O-])ccc2Cl)cc1OC`, the “-logMIC” value in series [1] came out at 2.67; in series [2], 1.95; in series [3], 2.62; in series [4] it was 1.76; in series [6], 2.67. Moreover, the logP in series [5] amounted to 3.39.
`COc1ccc(/C=N/NC(=O)c2cc([N+](=O)[O-])cc([N+](=O)[O-])c2)cc1`: the “-logMIC” value is on record as 2.2 in series [1]; 1.8 in series [2]; 2.42 in series [3]; 1.74 in series [4]; 2.64 in series [6]. The compound also showed a logP in series [5] of 3.08.
For the compound `O=C(N/N=C/c1cccc([N+](=O)[O-])c1)c1ccc(Cl)cc1`, the “-logMIC” value in series [1] is listed as 2.59; in series [2], 1.69; in series [3] it was 2.59; in series [4], 1.69; in series [6], 2.59. For the same compound, the logP in series [5] is 3.9.
Consider `Cc1ccc(C(=O)N/N=C/c2ccco2)cc1`, for which the logP in series [5] is 2.84.
`COc1ccc(/C=N/NC(=O)c2ccc(N)cc2)cc1OC`: the “-logMIC” value was found to be 1.94 in series [1]; 1.9 in series [2]; 2.29 in series [3]; 1.68 in series [4]; 2.49 in series [6]. The logP in series [5] is 2.14.
As to `O=C(N/N=C/c1ccco1)c1cc([N+](=O)[O-])cc([N+](=O)[O-])c1`, the “-logMIC” value in series [1] turned out to be 1.99; in series [2] it was 1.69; in series [3], 2.29; in series [4], 1.69; in series [6] it was 2.47. This compound registered a lipophilicity (logP) in series [5] of 2.28.
For the compound `CCn1cc(C(=O)O)c(=O)c2cc(F)c(N3CCNCC3)cc21` [NORFLOXACIN], the “-logMIC” value in series [1], in series [3] and in series [6] was 2.61 throughout.
On to `COc1ccc(/C=N/NC(=O)c2cccc([N+](=O)[O-])c2)cc1OC`, for which the “-logMIC” value in series [1] worked out at 2.05; in series [2], 1.75; in series [3] it was 2.28; in series [4] it was 1.64; in series [6], 2.63. In series [5], this compound returned a logP of 2.87.
In the case of `COc1ccc(/C=N/NC(=O)c2ccc(C)cc2)cc1`, the “-logMIC” value in series [1] turned out to be 2.24; in series [2], 1.88; in series [3], 2.32; in series [4] it was 1.63; in series [6] it was 2.54. For the same compound, the logP in series [5] turned out to be 3.64.
In the case of `COc1ccc(/C=N/NC(=O)c2cc([N+](=O)[O-])cc([N+](=O)[O-])c2)cc1OC`, the “-logMIC” value in series [1] is 2.38; in series [2] it was 2.08; in series [3] it was 2.51; in series [4] it was 1.78; in series [6] it was 2.68. The same compound had a logP in series [5] of 2.83.
In the case of `Cc1ccc(C(=O)N/N=C/c2cccc([N+](=O)[O-])c2)cc1`, the “-logMIC” value in series [1] is 2.14; in series [2] it was 1.85; in series [3] it was 2.4; in series [4], 1.59; in series [6] it was 2.47. Also, the logP in series [5] was 3.85.
In the case of `COc1ccc(/C=N/NC(=O)c2ccc(OC)c(OC)c2)cc1OC`, the “-logMIC” value is 2.07 in series [1]; 2.04 in series [2]; 2.34 in series [3]; 1.74 in series [4]; 2.64 in series [6]. The compound further returned a logP in series [5] of 2.42.
Consider `O=C(N/N=C/c1cccc([N+](=O)[O-])c1)c1cc([N+](=O)[O-])ccc1Cl`, for which the “-logMIC” value in series [1] turned out to be 2.65; in series [2], 1.59; in series [3], 2.65; in series [4], 1.75; in series [6], 2.65. Moreover, in series [5], the logP came to 3.85.
Turning to `COc1ccc(/C=N/NC(=O)c2ccc(N)cc2)cc1`, the “-logMIC” value in series [1] turned out to be 1.63; in series [2], 1.8; in series [3] it was 2.24; in series [4] it was 1.63; in series [6], 2.54. Also, in series [5], the logP was 2.39.
With `COc1ccc(/C=N/NC(=O)c2ccc([N+](=O)[O-])cc2)cc1`, the “-logMIC” value is recorded as 1.68 in series [1]; 1.98 in series [2]; 2.25 in series [3]; 1.62 in series [4]; 2.56 in series [6]. The compound further returned a logP in series [5] of 3.13.
Regarding `O=C(N/N=C/c1cccc([N+](=O)[O-])c1)c1ccc([N+](=O)[O-])cc1`, the “-logMIC” value stood at 1.99 in series [1]; 1.7 in series [2]; 2.09 in series [3]; 1.7 in series [4]; 2.61 in series [6]. The logP in series [5] was found to be 3.33.
For `COc1ccc(C(=O)N/N=C/c2cccc([N+](=O)[O-])c2)cc1OC`, the “-logMIC” value in series [1] is 2.05; in series [2], 1.72; in series [3], 2.33; in series [4], 1.66; in series [6], 2.63. The logP in series [5] amounted to 2.87.
As for `COc1ccc(/C=N/NC(=O)c2ccccc2Br)cc1OC`, the “-logMIC” value was 2.52 in series [1]; 2.06 in series [2]; 2.35 in series [3]; 1.76 in series [4]; 2.63 in series [6]. The same compound yielded a logP in series [5] of 3.71.
`COc1ccc(/C=N/NC(=O)c2ccc(C)cc2)cc1OC`: the “-logMIC” value in series [1] is listed as 2.17; in series [2], 1.75; in series [3] it was 2.58; in series [4], 1.68; in series [6], 2.58. The logP in series [5] was 3.39.
As to `COc1ccc(/C=N/NC(=O)c2ccc(OC)c(OC)c2)cc1`, the “-logMIC” value in series [1] was 2.17; in series [2], 1.68; in series [3], 2.58; in series [4], 1.68; in series [6], 2.58. The compound also displayed a logP in series [5] of 3.39.
Consider `O=C(N/N=C/c1cccc([N+](=O)[O-])c1)c1ccccc1Br`, for which the “-logMIC” value in series [1] was found to be 2.35; in series [2] it was 1.75; in series [3], 2.65; in series [4] it was 1.75; in series [6], 2.49. This compound gave a logP in series [5] of 4.17.
As for `OC(Cn1cncn1)(Cn1cncn1)c1ccc(F)cc1F` [FLUCONAZOLE], the “-logMIC” value in series [2] and in series [4] was 2.64 in each case.
Regarding `COc1ccc(C(=O)N/N=C/c2ccco2)cc1OC`, the “-logMIC” value in series [1] is 1.61; in series [2], 1.87; in series [3] it was 1.98; in series [4], 1.64; in series [6], 2.3. In series [5], this compound had a logP of 1.87.
Regarding `COc1ccc(/C=N/NC(=O)c2ccc(Cl)cc2)cc1OC`, the “-logMIC” value in series [1] was found to be 2.61; in series [2], 2.01; in series [3], 2.61; in series [4], 1.71; in series [6], 2.61. Also, the logP in series [5] is 3.44.
For the compound `O=C(N/N=C/c1cccc([N+](=O)[O-])c1)c1cccc([N+](=O)[O-])c1`, the “-logMIC” value in series [1] amounted to 1.99; in series [2] it was 1.7; in series [3], 2.3; in series [4], 1.7; in series [6], 2.61. The logP in series [5] turned out to be 3.33.
